Test results: ChEMBL document CHEMBL2163221, “Discovery of a potential anti-ischemic stroke agent: 3-pentylbenzo[c]thiophen-1(3H)-one” (J Med Chem, 2012)
Activity calls are given as the source filed them. The rule behind the calls is not given here.

How the values were obtained:
Platelet [1] = test: Inhibition of arachidonic acid-induced platelet aggregation in rabbit platelet rich plasma at 0.1 mM by Born's turbidimetric method; type: functional; settings: Oryctolagus cuniculus
Method in brief: (§1)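 Rabbit carotid blood in 3.8% sodium citrate (9:1); PRP by 500g spin for 10 min, PPP by a further 3000g spin for 10 min. PRP was preincubated in duplicate for 5 min at 37 °C with vehicle or agent (0.1, 0.2, 0.4, 0.8, 1.6 mM). Aggregation was triggered by ADP (10 μM final) or AA (1 mM), and maximal light transmission was read within 5 min, within 3 h of collection. Inhibition % = 100 × (1 − treated/control); IC50 was calculated.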

Rattus norvegicus [2] = test: Antioxidant activity in Sprague-Dawley rat middle cerebral artery occlusion model assessed as increase in superoxide dismutase activity at 3 mg/kg, ig for 7 consecutive days; type: functional; settings: route intragastric
Method in brief: (§2)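 Rats pretreated orally in saline for 7 days underwent 2 h MCAO with reperfusion. At 24 h brains were removed, rinsed in cold 0.9% saline, blotted and stored at −70 °C. After protein quantification, GSH, SOD activity and MDA were measured with commercial kits; n = 12/group.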

Platelet [3] = test: Inhibition of adenosine diphosphate-induced platelet aggregation in rabbit platelet rich plasma at 0.1 mM by Born's turbidimetric method; type: functional; settings: Oryctolagus cuniculus; method in brief: as §1
Rattus norvegicus [4] = test: Antithrombotic activity in Sprague-Dawley rat arteriovenous shunt model assessed as reduction of thrombus wet weight at 3 mg/kg, po qd for 5 consecutive days; type: functional; design: scale not given: the % may be the effect or the level left
Method in brief: (§3)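 Male SD rats were dosed by gavage in saline daily for 5 days (n = 12/group). An A-V shunt linked the right carotid artery to the left jugular vein: a saline-filled 14 cm polyethylene tube holding 6 cm of four braided silk threads. After 15 min of flow, the threads were weighed wet, then dried 6 h at room temperature and reweighed, less the pre-experiment thread weight.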

Rattus norvegicus [5] = test: Anticerebral ischemic activity in Sprague-Dawley rat middle cerebral artery occlusion model assessed as reduction of water content in brain at 3 mg/kg, ig for 7 consecutive days; type: functional, organism-based; design: dose 3 mg/kg
Method in brief: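 Rats given oral saline-vehicle pretreatment for 7 days underwent 2 h suture MCAO plus reperfusion. At 24 h the animals were decapitated and brains weighed wet, then dried at 105 °C for 24 h. Water % = (wet − dry)/wet × 100; n = 6/group.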

Rattus norvegicus [6] = test: Anticerebral ischemic activity in Sprague-Dawley rat middle cerebral artery occlusion model assessed as reduction in infarct size in brain at 3 mg/kg, ig for 7 consecutive days by TTC assay; type: functional; design: scale not given: the % may be the effect or the level left; settings: route intragastric
Method in brief: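 SD rats, chloral hydrate 350 mg/kg ip anaesthesia; right MCA occluded 2 h by silicone-tipped 4-0 nylon filament via ECA into ICA (>80% CBF drop by laser Doppler, 37 ± 0.5 °C), then reperfusion. Dosed in normal saline orally daily 7 days before ischemia. At 24 h, 2-mm coronal slices stained 2% TTC 30 min 37 °C; infarct area as % of whole brain; n = 6.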

Platelet [7] = test: Inhibition of arachidonic acid-induced platelet aggregation in rabbit platelet rich plasma by Born's turbidimetric method; type: functional; settings: Oryctolagus cuniculus; method in brief: as §1
Plasma = test: Anticoagulant activity in rabbit plasma assessed as length of activated partial thromboplastin time; type: functional, cell-free; settings: Oryctolagus cuniculus
PC-12 [8] = test: Antioxidant activity in rat PC12 cells assessed as inhibition of hydrogen peroxide induced cytotoxicity at 10 uM treated for 2 hrs prior to H2O2 challenge measured after 1 hr by MTT assay (reference value: 52.45%); type: functional; design: scale not given: the % may be the effect or the level left
Rattus norvegicus [9] = test: Antithrombotic activity in Sprague-Dawley rat arteriovenous shunt model assessed as reduction of thrombus dry weight at 3 mg/kg, po qd for 5 consecutive days; type: functional; design: scale not given: the % may be the effect or the level left; method in brief: as §3
Rattus norvegicus [10] = test: Antioxidant activity in Sprague-Dawley rat middle cerebral artery occlusion model assessed as increase in glutathione level in brain at 3 mg/kg, ig for 7 consecutive days; type: functional; settings: route intragastric; method in brief: as §2
Rattus norvegicus [11] = test: Anticerebral ischemic activity in Sprague-Dawley rat middle cerebral artery occlusion model assessed as reduction in neurological deficit score at 3 mg/kg, ig for 7 consecutive days by Longa's method; type: functional; design: scale not given: the % may be the effect or the level left; settings: route intragastric
Method in brief: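 SD rats were dosed orally in normal saline for 7 days before ischemia (n = 12/group). They were anesthetized ip with 350 mg/kg chloral hydrate and given MCAO with a silicone-tipped 4-0 nylon suture for 2 h, then reperfusion. Occlusion was confirmed as >80% CBF drop by laser Doppler, with core temperature held at 37 °C. Deficits were scored blinded by modified Longa's method 24 h after reperfusion.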

Rattus norvegicus [12] = test: Antioxidant activity in Sprague-Dawley rat middle cerebral artery occlusion model assessed as decrease in malondialdehyde level in brain at 3 mg/kg, ig for 7 consecutive days; type: functional; design: scale not given: the % may be the effect or the level left; settings: route intragastric; method in brief: as §2
PC-12 [13] = test: Antioxidant activity in rat PC12 cells assessed as inhibition of hydroxyl radical-induced cytotoxicity at 10 uM treated for 2 hrs prior to H2O2/Fe+ challenge measured after 1 hr by MTT assay (reference value: 61.95%); type: functional; design: scale not given: the % may be the effect or the level left
Platelet [14] = test: Inhibition of adenosine diphosphate-induced platelet aggregation in rabbit platelet rich plasma by Born's turbidimetric method; type: functional; settings: Oryctolagus cuniculus; method in brief: as §1

## CC1=NN(c2ccccc2)C(=O)C1 [EDARAVONE]
Platelet [1]
  inhibition at 100 µM: 36.1%
Rattus norvegicus [2]
  Activity: 34.2%
Platelet [3]
  inhibition at 100 µM: 11.5%
Rattus norvegicus [4]
  Activity: 36.14%
Rattus norvegicus [5]
  Activity: Active
Rattus norvegicus [6]
  Activity: 37.31%
Platelet [7]
  IC50: 250 µM
Plasma
  Activity: inactive
PC-12 [8]
  Activity: 78.05%
Rattus norvegicus [9]
  Activity: 30.08%
Rattus norvegicus [10]
  Activity: 58.33%
Rattus norvegicus [11]
  Activity: 34.46%
Rattus norvegicus [12]
  Activity: 28.52%
PC-12 [13]
  Activity: 83.3%
Platelet [14]
  IC50: 850 µM

## O=C1SC(Cc2ccccc2)c2ccccc21 (racemic)
Platelet [7]
  IC50: > 1000 µM
Platelet [14]
  IC50: > 1000 µM

## CCCCCCCC1SC(=O)c2ccccc21 (racemic)
Platelet [7]
  IC50: > 1000 µM
Platelet [14]
  IC50: 720 µM

## CCCC1SC(=O)c2ccccc21 (racemic)
Platelet [7]
  IC50: 400 µM
Platelet [14]
  IC50: > 1000 µM

## CC(C)CCC1SC(=O)c2ccccc21 (racemic)
Platelet [7]
  IC50: > 1000 µM
Platelet [14]
  IC50: > 1000 µM
